Data taken from ChEMBL document CHEMBL1127017.

Key:
[1] = target: T1, Mineralocorticoid receptor (Rattus norvegicus) (UniProt P22199); assay: Relative binding affinity for the rat kidney mineralocorticoid receptor (MR) relative to the affinity of aldosterone as tracer
T1 sequence (whole entry): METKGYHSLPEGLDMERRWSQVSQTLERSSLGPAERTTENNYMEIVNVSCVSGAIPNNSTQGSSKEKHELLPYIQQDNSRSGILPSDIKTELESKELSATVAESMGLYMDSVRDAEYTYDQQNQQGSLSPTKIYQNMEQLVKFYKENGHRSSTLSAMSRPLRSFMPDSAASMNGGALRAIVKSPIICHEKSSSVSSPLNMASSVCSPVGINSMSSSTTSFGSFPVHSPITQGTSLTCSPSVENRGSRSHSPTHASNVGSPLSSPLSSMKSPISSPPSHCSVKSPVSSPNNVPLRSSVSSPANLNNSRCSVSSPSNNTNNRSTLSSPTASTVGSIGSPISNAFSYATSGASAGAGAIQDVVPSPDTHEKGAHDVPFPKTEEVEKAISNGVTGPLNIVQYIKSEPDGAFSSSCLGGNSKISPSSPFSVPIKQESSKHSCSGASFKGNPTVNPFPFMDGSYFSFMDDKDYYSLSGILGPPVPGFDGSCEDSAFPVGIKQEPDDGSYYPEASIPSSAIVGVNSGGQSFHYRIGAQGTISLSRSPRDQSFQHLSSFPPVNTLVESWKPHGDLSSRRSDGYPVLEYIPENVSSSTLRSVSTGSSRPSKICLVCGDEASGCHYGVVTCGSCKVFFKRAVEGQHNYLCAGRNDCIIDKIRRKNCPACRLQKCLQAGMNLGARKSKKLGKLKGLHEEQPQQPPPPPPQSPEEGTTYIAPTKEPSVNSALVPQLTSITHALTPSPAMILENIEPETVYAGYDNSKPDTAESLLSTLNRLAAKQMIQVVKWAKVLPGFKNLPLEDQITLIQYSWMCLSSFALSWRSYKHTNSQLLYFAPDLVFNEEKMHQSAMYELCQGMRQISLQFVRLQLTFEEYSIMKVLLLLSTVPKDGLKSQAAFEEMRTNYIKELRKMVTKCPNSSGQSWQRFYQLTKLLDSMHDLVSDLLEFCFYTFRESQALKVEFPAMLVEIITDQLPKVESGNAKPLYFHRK

[2] = target: T2, Progesterone receptor (Rattus norvegicus) (UniProt Q63449); assay: Relative binding affinity for progesterone receptor in a competitive radiometric binding assay relative to the affinity of R5020 as tracer
T2 sequence (whole entry): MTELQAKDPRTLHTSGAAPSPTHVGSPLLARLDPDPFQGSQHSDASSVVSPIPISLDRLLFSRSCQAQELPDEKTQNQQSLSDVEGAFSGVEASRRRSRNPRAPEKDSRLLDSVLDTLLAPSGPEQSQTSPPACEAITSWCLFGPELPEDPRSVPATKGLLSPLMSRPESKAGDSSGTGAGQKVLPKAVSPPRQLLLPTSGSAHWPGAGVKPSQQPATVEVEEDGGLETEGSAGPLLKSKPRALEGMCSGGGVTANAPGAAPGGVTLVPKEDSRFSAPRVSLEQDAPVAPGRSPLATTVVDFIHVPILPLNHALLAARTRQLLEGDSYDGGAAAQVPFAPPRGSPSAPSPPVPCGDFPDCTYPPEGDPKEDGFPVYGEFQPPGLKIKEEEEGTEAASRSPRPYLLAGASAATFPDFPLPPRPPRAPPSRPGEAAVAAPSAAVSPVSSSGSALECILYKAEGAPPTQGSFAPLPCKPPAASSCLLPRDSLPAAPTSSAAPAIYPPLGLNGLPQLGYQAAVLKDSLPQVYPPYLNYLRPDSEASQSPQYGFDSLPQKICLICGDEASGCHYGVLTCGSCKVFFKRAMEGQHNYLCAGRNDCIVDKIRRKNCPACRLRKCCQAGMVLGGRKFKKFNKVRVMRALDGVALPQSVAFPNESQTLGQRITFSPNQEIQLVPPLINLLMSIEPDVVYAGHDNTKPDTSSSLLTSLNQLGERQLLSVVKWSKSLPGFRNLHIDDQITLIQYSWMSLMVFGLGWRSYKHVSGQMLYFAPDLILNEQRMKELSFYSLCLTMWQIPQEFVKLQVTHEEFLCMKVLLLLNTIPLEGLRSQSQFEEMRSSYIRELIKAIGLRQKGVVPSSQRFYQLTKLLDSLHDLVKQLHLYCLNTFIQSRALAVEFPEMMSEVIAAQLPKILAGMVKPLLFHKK
Summary of the method: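 The R5020 standard is defined as 100%, and binding of other ligands is expressed as a percentage relative to it.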

| SMILES | relative binding affinity (RBA) [1] | relative binding affinity (RBA) [2] |
| --- | --- | --- |
| CC(=O)[C@@]12OC(C)(c3ccc(C(=O)c4ccccc4)cc3)O[C@@H]1CC1C3CCC4=CC(=O)CC[C@]4(C)C3CC[C@@]12C (some centres undefined) | < 0.003 | 6.6 |
| CC(=O)[C@@]12OC(C)(c3ccc(N=C=S)cc3)O[C@@H]1CC1C3CCC4=CC(=O)CC[C@]4(C)C3CC[C@@]12C (some centres undefined) | 0.09 | 1.3 |
| CC(=O)[C@@]12OC(C)(c3ccc(N)cc3)O[C@@H]1CC1C3CCC4=CC(=O)CC[C@]4(C)C3CC[C@@]12C (some centres undefined) |  | 0.01 |
| CC(=O)[C@@]12OC(C)(c3ccc(F)cc3)O[C@@H]1CC1C3CCC4=CC(=O)CC[C@]4(C)C3CC[C@@]12C (stereo in doubt; 11) |  | 0.56 |
| CC(=O)[C@@]12OC(C)(c3c(F)c(F)c(F)c(F)c3F)O[C@@H]1CC1C3CCC4=CC(=O)CC[C@]4(C)C3CC[C@@]12C (some centres undefined) | 0.65 | 20 |
| CC(=O)[C@@]12OC(C)(c3ccccc3)O[C@@H]1C[C@H]1[C@@H]3CCC4=CC(=O)CC[C@]4(C)[C@H]3CC[C@@]12C (stereo in doubt; 17) |  | 1.2 |
| CC(=O)[C@@]12OC(C)(c3ccc(F)cc3)O[C@@H]1CC1C3CCC4=CC(=O)CC[C@]4(C)C3CC[C@@]12C (stereo in doubt; 10) | 6 | 53 |
| CC(=O)[C@@]12OC(C)(c3ccccc3)O[C@@H]1C[C@H]1[C@@H]3CCC4=CC(=O)CC[C@]4(C)[C@H]3CC[C@@]12C (stereo in doubt; 16) | 1.6 | 16 |
| CC(=O)[C@@]12OC(C)(c3ccc(I)cc3)O[C@@H]1CC1C3CCC4=CC(=O)CC[C@]4(C)C3CC[C@@]12C (some centres undefined) | 0.13 | 25 |
| CC(=O)[C@H]1CC[C@H]2[C@@H]3CCC4=CC(=O)CC[C@]4(C)[C@H]3CC[C@]12C |  | 13 |
| CC(=O)[C@@]12OC(C)(c3ccco3)OC1CC1C3CCC4=CC(=O)CC[C@]4(C)C3CC[C@@]12C (some centres undefined) |  | 5.5 |
| CC(=O)[C@@]12OC(C)(c3ccc(N=[N+]=[N-])c(I)c3)O[C@@H]1CC1C3CCC4=CC(=O)CC[C@]4(C)C3CC[C@@]12C (some centres undefined) |  | 2.9 |
| CC(=O)[C@@]12OC(C)(c3ccc(N=[N+]=[N-])cc3)O[C@@H]1CC1C3CCC4=CC(=O)CC[C@]4(C)C3CC[C@@]12C (stereo in doubt; 6) | 0.13 | 15 |
| CC(=O)[C@@]12OC(C)(C)O[C@@H]1C[C@H]1[C@@H]3CCC4=CC(=O)CC[C@]4(C)[C@H]3CC[C@@]12C |  | 2 |
| CC(=O)[C@@]12OC(C)(c3ccc(N=[N+]=[N-])cc3)O[C@@H]1CC1C3CCC4=CC(=O)CC[C@]4(C)C3CC[C@@]12C (stereo in doubt; 7) |  | 0.18 |
| CC(=O)[C@@]12OC(C)(c3c(F)c(F)c(N=[N+]=[N-])c(F)c3F)O[C@@H]1CC1C3CCC4=CC(=O)CC[C@]4(C)C3CC[C@@]12C (some centres undefined) | 0.95 | 14 |
